Measurements: the array DNA melting data of Ke et al. (doi:10.1101/2024.01.08.574731)

How the values were obtained:
[1] = folding enthalpy; higher = less favourable; fluorescence melt of hairpins on a sequencing array, two-state fit; settings: sodium 0.088 M
In short: (§1)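 Folding enthalpy and melting temperature were estimated with bootstrapped two-state fits and combined across four replicates by inverse-variance weighting, with fitted temperatures raised by 9.35 °C to match UV melts. The data were Cy3 fluorescence of library hairpins, with annealed Cy3 and quencher oligos, on a sequenced MiSeq flow cell in 50 mM Na-HEPES pH 8.0, 25 mM NaCl, imaged in 2.5 °C steps up to 60 °C and normalised to pre-quench Cy3 and control constructs.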

[2] = melting temperature; fluorescence melt of hairpins on a sequencing array, two-state fit, raised by 9.35 °C to match UV melts; settings: sodium 0.088 M
In short: as §1

| Sequence | folding enthalpy [1] [kcal/mol] | Tm [2] [°C] |
| --- | --- | --- |
| GGCATGAAAATGCC (((((....))))) | -26 | 62.8 |
| GGCATGACGAAAGTCGCC (((..(((....)))))) | -28.3 | 52.6 |
| GGCATGCGAAAGCAGCC (((.(((....)))))) | -21.6 | 64.3 |
| GGCATGGGAAACCACGCC (((.(((....))).))) | -35.2 | 49.4 |
| GGCCAACCGAAAGGTGCC (((..(((....)))))) | -23.8 | 50.4 |
| GGCCAACGAAAGTTCGCC (((.(((....))).))) | -40.2 | 47 |
| GGCCAACGAAAGTTTGCC (((.(((....))).))) | -45.6 | 50.7 |
| GGCCAAGGAAACCTAGCC (((.(.(....).).))) | -27.2 | 31.3 |
| GGCCAAGGAAACTCAGCC (((..((....))..))) | -11.7 | 30.2 |
| GGCCAAGGAAACTTAGCC (((.(((....))).))) | -24.7 | 36.3 |
| GGCCACGGAAACGTGACC ((.((((....)))).)) | -37.9 | 54.1 |
| GGCCAGACGAAAGTCGCC (((..(((....)))))) | -13.3 | 54.1 |
| GGCCAGGGAAACCCGACC ((.(.((....)).).)) | -11.9 | 32.5 |
| GGCCATCGAAAGATAGCC (((.(((....))).))) | -29.4 | 48.3 |
| GGCCATTCGAAAGAAGCC (((..(((....)))))) | -19.9 | 33.1 |
| GGCCCAGGAAACTGGGTC (.(((((....))))).) | -34.5 | 59.8 |
| GGCCCATCGAAAGATGCC (((..(((....)))))) | -12.4 | 34.6 |
| GGCCCCACGAAAGTGGCC (((..(((....)))))) | -11.8 | 44.7 |
| GGCCCCGGAAACGGGACC ((.((((....)))).)) | -25.8 | 59 |
| GGCCCGCGAAAGCGCGCC (((.(((....))).))) | -26.5 | 64.4 |
| GGCCCGCGAAAGCGTGCC (((.(((....))).))) | -26.5 | 67.3 |
| GGCCCTCGAAAGAGTGCC (((.(((....))).))) | -44.1 | 53.3 |
| GGCCCTGGAAACAAGGCC ((((.((....)).)))) | -36.7 | 48.3 |

| Sequence | folding enthalpy [1] [kcal/mol] | Tm [2] [°C] |
| --- | --- | --- |
| GGCCCTTCGAAAGAAGCC (((..(((....)))))) | -12.6 | 27.3 |
| GGCCGCACGAAAGTGGCC (((..(((....)))))) | -26.5 | 58.9 |
| GGCCGCGAAAGCGATGCC ((((((....)))..))) | -25.2 | 59.3 |
| GGCCGCGAAAGCGTGGCC ((((((....)))..))) | -22.8 | 69.2 |
| GGCCGCGGAAACACGGCC (((((.(....).))))) | -45.4 | 66.1 |
| GGCCGGGGAAACCCGACC ((.((((....)))).)) | -34.5 | 57.2 |
| GGCCGTGCGAAAGCAGCC (((..(((....)))))) | -16.3 | 46.6 |
| GGCCGTGGAAACACGACC ((.((((....)))).)) | -36.2 | 55 |
| GGCCGTGGAAACACGGTC (.(((((....))))).) | -24.3 | 65.3 |
| GGCCTACCGAAAGGTGCC (((..(((....)))))) | -20.7 | 46.7 |
| GGCCTAGGAAACTGGGTC (.((.((....)).)).) | -28.5 | 40.9 |
| GGCCTATCGAAAGATGCC (((..(((....)))))) | -22.8 | 36.1 |
| GGCCTCGGAAACGAAGCC (((.(((....))).))) | -30.8 | 47.8 |
| GGCCTGCCGAAAGGCGCC (((..(((....)))))) | -13.7 | 49.4 |
| GGCCTGCGAAAGCATGCC (((.(((....))).))) | -28.2 | 58.4 |
| GGCCTGGGAAACTGGGCC ((((..(....)..)))) | -38 | 54.7 |
| GGCCTTCCGAAAGGAGCC (((..(((....)))))) | -19.1 | 38.9 |
| GGCCTTTCGAAAGAAGCC (((..(((....)))))) | -29.9 | 37.2 |
| GGCGAACCGAAAGGTGCC (((..(((....)))))) | -28.3 | 53.7 |
| GGCGAACGAAAGTTGGCC (((.(((....))).))) | -42.5 | 59 |
| GGCGAAGCGAAAGCTGCC (((..(((....)))))) | -17.7 | 52.8 |
| GGCGAAGGAAACTTCGTC (.(((((....))))).) | -35.7 | 53.1 |
